According to ChEMBL document CHEMBL1140934, “Structure-activity relationships of antitubercular nitroimidazoles. 2. Determinants of aerobic activity and quantitative structure-activity relationships” (2009):
Converted amounts (≈) assume the structure as drawn.

Key:
[1] = system: Mycobacterium tuberculosis; assay: Antimycobacterial activity against wild type Mycobacterium tuberculosis H37Rv ATCC 27294 after 2 weeks; assay type: functional; settings: 336 h
How it was run: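 M. tuberculosis H37Rv was grown in 7H9 with 0.05% Tween 80, 0.2% glycerol and ADC to OD650 0.2, then diluted 1:1000. It was added to 2-fold serial drug dilutions in the same medium (11 dilutions, 200 µM to 0.19 µM). Plates were incubated 2 weeks at 37°C and MIC99 read macroscopically. Three independent determinations.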

[2] = system: Mycobacterium tuberculosis; assay: Antimycobacterial activity against wild type Mycobacterium tuberculosis H37Rv NRP-2 stage after 3 weeks under anaerobic condition; assay type: functional; settings: 504 h
How it was run: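 H37Rv was anaerobically adapted from OD650 0.005 in glycerol-free Dubos broth, in sealed stirred tubes (head-space ratio 0.5) for 3 weeks at 37°C. Cultures were dispensed in an anaerobic chamber onto drug (2% DMSO final) and held anaerobically 7 days at 37°C. Cells were washed, 2-fold diluted and spotted on 7H11 agar for 3 weeks. MAC: 90% reduction in visible growth. Isoniazid and metronidazole controls; CFU counts corroborated.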

[3] = system: Mycobacterium tuberculosis; assay: Ratio of Kcat/Km for Mycobacterium tuberculosis F420-dependent nitroreductase by Michaelis-Menten equation
How it was run: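 Buffer was 200 mM Tris pH 8.0 with 0.01% Triton X-100 and 20 µM H2F420. H2F420 was made with recombinant Mtb FGD1, which was then heat-inactivated (65°C, 10 min) and removed by ultrafiltration. F420 came from M. smegmatis.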

Structure (SMILES) | MIC [1] [µM] | MBC [2] [µM] | kcat/Km [3] [M⁻¹ s⁻¹]
N[C@@H]1COc2nc([N+](=O)[O-])cn2C1 | > 100 | > 500 | 
O=[N+]([O-])c1cn2c(n1)OC[C@@H](NCc1ccc(OCc3ccccc3)cc1)C2 | 0.15 (≈ 0.0571 µg/mL) | 6.25 (≈ 2.38 µg/mL) | 3450
O=[N+]([O-])c1cn2c(n1)S(=O)(=O)C[C@@H](OCc1ccc(OC(F)(F)F)cc1)C2 | > 100 | 25 (≈ 10.2 µg/mL) | 
O=[N+]([O-])c1cn2c(n1)[S+]([O-])C[C@@H](OCc1ccc(OC(F)(F)F)cc1)C2 (stereo partly drawn) | > 100 | 50 (≈ 19.6 µg/mL) | 
O=[N+]([O-])c1cn2c(n1)SC[C@@H](OCc1ccc(OC(F)(F)F)cc1)C2 | 0.8 (≈ 0.3 µg/mL) | 25 (≈ 9.38 µg/mL) | 2430
O=C(COc1ccc(OC(F)(F)F)cc1)N[C@@H]1COc2nc([N+](=O)[O-])cn2C1 | 0.05 (≈ 0.0201 µg/mL) | 62.5 (≈ 25.1 µg/mL) | 283
CN1C[C@@H](OCc2ccc(OC(F)(F)F)cc2)Cn2cc([N+](=O)[O-])nc21 | 6.25 (≈ 2.33 µg/mL) | ≥ 100 | 1020
O=CN1CC(OCc2ccc(OC(F)(F)F)cc2)Cn2cc([N+](=O)[O-])nc21 (single isomer, unassigned) | 3.2 (≈ 1.24 µg/mL) | 25 (≈ 9.66 µg/mL) | 1080
CC(=O)N1CC(OCc2ccc(OC(F)(F)F)cc2)Cn2cc([N+](=O)[O-])nc21 (single isomer, unassigned) | 6.25 (≈ 2.5 µg/mL) | 31.2 (≈ 12.5 µg/mL) | 
O=[N+]([O-])c1cn2c(n1)OC[C@@H](NCc1ccc(OC(F)(F)F)cc1)C2 | 0.31 (≈ 0.111 µg/mL) | 12.5 (≈ 4.48 µg/mL) | 2870
O=[N+]([O-])c1cn2c(n1)OC[C@@H](NCCCCCc1ccc(OC(F)(F)F)cc1)C2 | 0.078 (≈ 0.0323 µg/mL) | 6.25 (≈ 2.59 µg/mL) | 15200
O=[N+]([O-])c1cn2c(n1)OC[C@@H](NCc1ccc(OCc3ccc(OC(F)(F)F)cc3)cc1)C2 | 0.16 (≈ 0.0743 µg/mL) | 1.56 (≈ 0.724 µg/mL) | 1230
O=[N+]([O-])c1cn2c(n1)SC[C@H](OCc1ccc(OC(F)(F)F)cc1)C2 | 50 (≈ 18.8 µg/mL) | 50 (≈ 18.8 µg/mL) | 
O=[N+]([O-])c1cn2c(n1)CC[C@@H](OCc1ccc(OC(F)(F)F)cc1)C2 | 25 (≈ 8.93 µg/mL) | 250 (≈ 89.3 µg/mL) | 400
O=[N+]([O-])c1cn2c(n1)OC[C@@H](NCc1ccc(OCc3ccc(F)cc3)cc1)C2 | 0.2 (≈ 0.0797 µg/mL) | 2 (≈ 0.797 µg/mL) | 7530
O=[N+]([O-])c1cn2c(n1)OC[C@@H](OCc1ccc(OC(F)(F)F)cc1)C2 [PRETOMANID] | 0.8 (≈ 0.287 µg/mL) | 6.25 (≈ 2.25 µg/mL) | 2580
O=[N+]([O-])c1cn2c(n1)OC[C@@H](NCCc1ccc(OC(F)(F)F)cc1)C2 | 0.16 (≈ 0.0596 µg/mL) | 6.25 (≈ 2.33 µg/mL) | 1830
O=[N+]([O-])c1cn2c(n1)NC[C@@H](OCc1ccc(OC(F)(F)F)cc1)C2 | 0.8 (≈ 0.287 µg/mL) | 125 (≈ 44.8 µg/mL) | 4050
CCCCc1ccc(CN[C@@H]2COc3nc([N+](=O)[O-])cn3C2)cc1 | 0.78 (≈ 0.258 µg/mL) | 50 (≈ 16.5 µg/mL) | 900
O=[N+]([O-])c1cn2c(n1)OC[C@@H](NCCCc1ccc(OC(F)(F)F)cc1)C2 | 0.078 (≈ 0.0301 µg/mL) | 3.12 (≈ 1.21 µg/mL) | 5120
O=[N+]([O-])c1cn2c(n1)OC[C@@H](NCCCCc1ccc(OC(F)(F)F)cc1)C2 | 0.039 (≈ 0.0156 µg/mL) | 3.13 (≈ 1.25 µg/mL) | 8570
